Measured values from ChEMBL document CHEMBL1828575, “Design, synthesis and antiproliferative activities of biarylolefins based on polyhydroxylated and carbohydrate scaffolds” (Eur J Med Chem, 2011).

How the values were obtained:
Type in all cases: functional
HOP-62 = assay: Cytotoxicity against human HOP62 cells assessed as cellular growth at 10 uM after 48 hrs by SRB assay
Summary of the method: (§1)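 NCI60 single-dose screen of cells in RPMI 1640 with 5% FBS and 2 mM L-glutamine, preincubated 24 h at 37 °C, 5% CO₂. Cells were then exposed 48 h to compound added from DMSO stock. TCA-fixed, stained with 0.4% SRB in 1% acetic acid, dye solubilised in 10 mM Tris base and read at 515 nm. Growth is given as percent of untreated control.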

SK-MEL-2 = assay: Antitumor activity against human SK-MEL-2 cells after 48 hrs by SRB assay; conditions: SK-MEL-2, 48 h
Summary of the method: (§2)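 NCI60 panel cells grown in RPMI 1640 with 5% FBS and 2 mM L-glutamine, plated at 5000–40,000 cells/well and preincubated 24 h at 37 °C, 5% CO₂. Compound was added from DMSO at five concentrations, 10-fold or 1/2 log dilutions, then incubated 48 h.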

K562 = assay: Antitumor activity against human K562 cells after 48 hrs by SRB assay; conditions: K562, 48 h
Summary of the method: (§3)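 NCI60 panel in RPMI 1640 with 5% FBS and 2 mM L-glutamine. Cells were plated at 5000–40,000/well by doubling time, held 24 h, then time-zero plates were TCA-fixed. Five concentrations (10-fold or half-log dilutions of DMSO stocks) were applied for 48 h at 37 °C, 5% CO2. Cells were fixed with cold TCA (10% final adherent, 16% suspension) and stained with 0.4% SRB. Bound dye was dissolved in 10 mM Tris and read at 515 nm. GI50, TGI and LC50 were calculated per line.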

M14 = assay: Cytotoxicity against human M14 cells assessed as cellular growth at 10 uM after 48 hrs by SRB assay; summary of the method: as §1
SF-268 [1] = assay: Antitumor activity against human SF268 cells after 48 hrs by SRB assay; conditions: SF-268, 48 h; summary of the method: as §3
SN12C = assay: Antitumor activity against human SN12C cells after 48 hrs by SRB assay; summary of the method: as §2
SF-268 [2] = assay: Cytotoxicity against human SF268 cells assessed as cellular growth at 10 uM after 48 hrs by SRB assay
Summary of the method: (§4)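 NCI-60 panel lines grown in RPMI 1640 with 5% FBS and 2 mM L-glutamine. Plated at 5000–40,000 cells/well and preincubated 24 h at 37 °C, 5% CO₂, with time-zero plates fixed in TCA. Compounds, dissolved in DMSO and diluted in medium, were applied for 48 h. Cells were TCA-fixed (10% final for adherent, 16% for suspension) and stained with 0.4% SRB in 1% acetic acid. Dye was solubilised in 10 mM Tris base and read at 515 nm; growth was expressed as a percentage of untreated control.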

SF-295 = assay: Cytotoxicity against human SF295 cells assessed as cellular growth at 10 uM after 48 hrs by SRB assay; summary of the method: as §4
NCI-H226 = assay: Antitumor activity against human NCI-H226 cells after 48 hrs by SRB assay; conditions: NCI-H226, 48 h; summary of the method: as §3
SK-OV-3 = assay: Antitumor activity against human SKOV3 cells after 48 hrs by SRB assay; conditions: SK-OV-3, 48 h; summary of the method: as §2
NCI-H460 = assay: Antitumor activity against human NCI-H460 cells after 48 hrs by SRB assay; conditions: NCI-H460, 48 h; summary of the method: as §3
HOP-92 = assay: Antitumor activity against human HOP92 cells after 48 hrs by SRB assay; conditions: HOP-92, 48 h; summary of the method: as §3
MCF7 = assay: Antitumor activity against human MCF7 cells after 48 hrs by SRB assay; conditions: MCF7, 48 h; summary of the method: as §3
NCI-H522 = assay: Cytotoxicity against human NCI-H522 cells assessed as cellular growth at 10 uM after 48 hrs by SRB assay; summary of the method: as §4
MDA-MB-468 = assay: Antitumor activity against human MDA-MB-468 cells after 48 hrs by SRB assay; conditions: MDA-MB-468, 48 h; summary of the method: as §3
NCI-H23 = assay: Cytotoxicity against human NCI-H23 cells assessed as cellular growth at 10 uM after 48 hrs by SRB assay; summary of the method: as §4
OVCAR-3 [3] = assay: Cytotoxicity against human OVCAR3 cells assessed as cellular growth at 10 uM after 48 hrs by SRB assay; summary of the method: as §4
MDA-MB-435 = assay: Antitumor activity against human MDA-MB-435 cells after 48 hrs by SRB assay; conditions: MDA-MB-435, 48 h; summary of the method: as §3
HL-60(TB) = assay: Cytotoxicity against human HL-60(TB) cells assessed as cellular growth at 10 uM after 48 hrs by SRB assay
BT-549 = assay: Cytotoxicity against human BT549 cells assessed as cellular growth at 10 uM after 48 hrs by SRB assay; summary of the method: as §1
HCT-116 = assay: Antitumor activity against human HCT116 cells after 48 hrs by SRB assay; conditions: HCT-116, 48 h; summary of the method: as §3
OVCAR-3 [4] = assay: Antitumor activity against human OVCAR3 cells after 48 hrs by SRB assay; conditions: OVCAR-3, 48 h; summary of the method: as §3
CAKI-1 = assay: Cytotoxicity against human Caki1 cells assessed as cellular growth at 10 uM after 48 hrs by SRB assay; summary of the method: as §1
[5] = read-out: LC50 (the source's name)
[6] = read-out: pLC50 (the source's name) (converted)

`COc1cc(/C(=C2\O[C@@H]([C@H]3COC(C)(C)O3)[C@H]3OC(C)(C)O[C@@H]23)c2ccc3ccccc3c2)cc(OC)c1OC` gave an Activity (HOP-62) of 47.96%, a GI50 (SK-MEL-2) of 1.53 µM and a TGI (SK-MEL-2) of 4.12 µM. For the same compound, the CC50 (SK-MEL-2; [5]) was 24.1 µM, the GI50 (K562; read-out: GI50) was 4.02 µM and the CC50 (K562; [5]) was over 100 µM. It also gave a TGI (K562; read-out: TGI) of over 100 µM, a GI50 (K562; read-out: pGI50 (converted)) of 3.98 µM and a CC50 (K562; [6]) of over 100 µM. It also gave a TGI (K562; read-out: pTGI) of over 100 µM, an Activity (M14) of 62.78% and an LC50 (concentration killing 50% of cells relative to time zero) (SF-268 [1]) of over 100 µM. It also gave a GI50 (SF-268 [1]; read-out: GI50) of 3.13 µM, a TGI (SF-268 [1]; read-out: TGI) of 15.9 µM and a GI50 (SF-268 [1]; read-out: pGI50 (converted)) of 3.09 µM. For the same compound, the CC50 (SF-268 [1]; [6]) was over 100 µM, the TGI (SF-268 [1]; read-out: pTGI (converted)) was over 100 µM and the GI50 (SN12C; read-out: GI50) was 3.65 µM. It also gave a CC50 (SN12C; [5]) of over 100 µM, a TGI (SN12C; read-out: TGI) of over 100 µM and a GI50 (SN12C; read-out: pGI50 (converted)) of 3.16 µM. It also gave a CC50 (SN12C; [6]) of over 100 µM, a TGI (SN12C; read-out: pTGI) of over 100 µM and an Activity (SF-268 [2]) of -16.94%. It also gave an Activity (SF-295) of 48.59%, a GI50 (NCI-H226; read-out: GI50) of 3.49 µM and a CC50 (NCI-H226; [5]) of over 100 µM. It also gave a TGI (NCI-H226; read-out: TGI) of 60 µM, a GI50 (NCI-H226; read-out: pGI50 (converted)) of 3.47 µM and a CC50 (NCI-H226; [6]) of over 100 µM. The TGI (NCI-H226; read-out: pTGI (converted)) was 60.3 µM, the GI50 (SK-OV-3; read-out: GI50) was 4.37 µM and the CC50 (SK-OV-3; [5]) was over 100 µM. It also gave a TGI (SK-OV-3; read-out: TGI) of over 100 µM, a GI50 (SK-OV-3; read-out: pGI50 (converted)) of 17.8 µM and a CC50 (SK-OV-3; [6]) of over 100 µM. For the same compound, the TGI (SK-OV-3; read-out: pTGI (converted)) was over 100 µM, the GI50 (NCI-H460; read-out: GI50) was 4.1 µM and the CC50 (NCI-H460; [5]) was over 100 µM. It also gave a TGI (NCI-H460; read-out: TGI) of over 100 µM, a GI50 (NCI-H460; read-out: pGI50 (converted)) of 4.07 µM and a CC50 (NCI-H460; [6]) of over 100 µM. For the same compound, the TGI (NCI-H460; read-out: pTGI) was over 100 µM, the GI50 (HOP-92) was 2.67 µM and the TGI (HOP-92) was 13.3 µM. For the same compound, the CC50 (HOP-92; [5]) was over 100 µM, the GI50 (MCF7; read-out: GI50) was 3.69 µM and the CC50 (MCF7; [5]) was over 100 µM. It also gave a TGI (MCF7; read-out: TGI) of 14.4 µM, a GI50 (MCF7; read-out: pGI50 (converted)) of 3.63 µM and a CC50 (MCF7; [6]) of over 100 µM. It also gave a TGI (MCF7; read-out: pTGI (converted)) of 14.5 µM, an Activity (NCI-H522) of 8.05% and a GI50 (MDA-MB-468; read-out: GI50) of 4.02 µM. For the same compound, the CC50 (MDA-MB-468; [5]) was over 100 µM, the TGI (MDA-MB-468; read-out: TGI) was 21.1 µM and the GI50 (MDA-MB-468; read-out: pGI50 (converted)) was 3.98 µM. The CC50 (MDA-MB-468; [6]) was over 100 µM, the TGI (MDA-MB-468; read-out: pTGI (converted)) was 20.9 µM and the Activity (NCI-H23) was 46.18%. It also gave an Activity (OVCAR-3 [3]) of -6.76%, a GI50 (MDA-MB-435) of 3.61 µM and a TGI (MDA-MB-435) of 17.5 µM. The CC50 (MDA-MB-435; [5]) was over 100 µM, the Activity (HL-60(TB)) was 59.17% and the Activity (BT-549) was 22.16%. The GI50 (HCT-116) was 2.51 µM, the LC50 (concentration giving 50% net cell kill) (HCT-116) was 20.6 µM and the TGI (HCT-116) was 5.7 µM. The GI50 (OVCAR-3 [4]) was 2.39 µM, the TGI (OVCAR-3 [4]) was 5.67 µM and the CC50 (OVCAR-3 [4]; [5]) was 21.7 µM. The Activity (CAKI-1) was 38.73%.
